In ChEMBL document CHEMBL5136969, “A niclosamide-tobramycin hybrid adjuvant potentiates cefiderocol against P. aeruginosa” (2021):
Values after ≈ are worked out from the molar mass of the structure shown. Active and inactive are the calls of the source. No cut-off for these calls is given here.

Legend:
Klebsiella pneumoniae [1] = assay: Antibacterial activity against Klebsiella pneumoniae KP113250 assessed as reduction in bacterial growth after 18 hrs by microbroth dilution method; assay type: functional
Outline: (§1)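 CLSI microbroth dilution in MHB. Overnight cultures were adjusted to 0.5 McFarland in saline, diluted 1:50, and inoculated at about 5 × 10^5 CFU/mL. Agents were 2-fold serially diluted and incubated 18 h at 37 °C. MIC is the lowest concentration without visible turbidity, confirmed by absorbance at 590 nm. Medium with and without cells served as controls.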

Acinetobacter baumannii [2] = assay: Potentiation of cindamycin-induced antibiotic activity against Acinetobacter baumannii ATCC 17978 assessed as MIC fold reduction at 8 ug/ml after 18 hrs by microbroth dilution method; assay type: functional; details: dose 8 µg/ml
Outline: (§2)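 Adjuvant held at a fixed 8 μg/mL while the antibiotic was 2-fold serially diluted in Mueller-Hinton broth (MHB), per CLSI microbroth dilution. Overnight cultures were adjusted in saline to 0.5 McFarland, then diluted 1:50 in MHB to about 5 × 10^5 CFU/mL final, and incubated 18 h at 37 °C. MIC was the lowest concentration with no visible turbidity, confirmed at 590 nm. Fold potentiation = MIC alone / MIC with adjuvant.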

Pseudomonas aeruginosa [3] = assay: Antibacterial activity against Pseudomonas aeruginosa PAO1 assessed as reduction in bacterial growth after 18 hrs by microbroth dilution method; assay type: functional
Outline: (§3)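 CLSI broth microdilution. Overnight cultures were adjusted in saline to 0.5 McFarland, diluted 1:50 in Mueller-Hinton broth (MHB), and inoculated at about 5 × 10^5 CFU/mL. Agents were 2-fold serially diluted in MHB, mixed 1:1 with inoculum, and held at 37 °C for 18 h. MIC was the lowest concentration with no visible turbidity, confirmed at 590 nm.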

Klebsiella pneumoniae [4] = assay: Antibacterial activity against Klebsiella pneumoniae KP113254 assessed as reduction in bacterial growth after 18 hrs in presence of cefiderocol by microbroth dilution method; assay type: functional
Outline: (§4)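 Checkerboard in MHB. Cefiderocol was 2-fold serially diluted along one axis and the adjuvant along the other. Inoculum was prepared from 0.5 McFarland saline suspensions diluted 1:50 in MHB, giving about 5 × 10^5 CFU/mL final. Plates ran 18 h at 37 °C, with turbidity confirmed at 590 nm. FIC = combination MIC ÷ MIC alone for each agent, and FIC index = sum of both. Interpretation: ≤0.5 synergy, >0.5–4 additive, >4 antagonism.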

Acinetobacter baumannii [5] = assay: Potentiation of ciprofloxacin-induced antibiotic activity against Acinetobacter baumannii ATCC 17978 assessed as MIC fold reduction at 8 ug/ml after 18 hrs by microbroth dilution method; assay type: functional; details: dose 8 µg/ml; outline: as §2
Escherichia coli [6] = assay: Potentiation of novobiocin-induced antibiotic activity against Escherichia coli ATCC 25922 assessed as MIC fold reduction at 8 ug/ml after 18 hrs by microbroth dilution method; assay type: functional; details: dose 8 µg/ml
Acinetobacter baumannii [7] = assay: Potentiation of erythromycin-induced antibiotic activity against Acinetobacter baumannii ATCC 17978 assessed as MIC fold reduction at 8 ug/ml after 18 hrs by microbroth dilution method; assay type: functional; details: dose 8 µg/ml; outline: as §2
Pseudomonas aeruginosa [8] = assay: Antibacterial activity against MDR clinical isolate Pseudomonas aeruginosa PA264 assessed as reduction in bacterial growth after 18 hrs by microbroth dilution method; assay type: functional
Outline: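 Broth microdilution per CLSI in Mueller-Hinton broth (MHB). Overnight cultures were adjusted to 0.5 McFarland in saline, diluted 1:50 in MHB, and added at about 5 × 10^5 CFU/mL final to equal volumes of 2-fold serial dilutions of agent. Incubation was 18 h at 37 °C. MIC was the lowest concentration with no visible turbidity, confirmed by absorbance at 590 nm.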

Acinetobacter baumannii [9] = assay: Antibacterial activity against Acinetobacter baumannii AB031 assessed as reduction in bacterial growth after 18 hrs by microbroth dilution method; assay type: functional; outline: as §1
Pseudomonas aeruginosa [10] = assay: Potentiation of antibiotic activity against Pseudomonas aeruginosa PA259 assessed as MIC fold reduction in ID-CAMHB condition at 8 ug/ml after 18 hrs by microbroth dilution method; details: dose 8.0 µg/ml
Acinetobacter baumannii [11] = assay: Potentiation of moxifloxacin-induced antibiotic activity against Acinetobacter baumannii ATCC 17978 assessed as MIC fold reduction at 8 ug/ml after 18 hrs by microbroth dilution method; assay type: functional; details: dose 8 µg/ml; outline: as §2
Acinetobacter baumannii [12] = assay: Potentiation of cefiderocol-induced antibiotic activity against Acinetobacter baumannii ATCC 17978 assessed as MIC fold reduction at 8 ug/ml after 18 hrs by microbroth dilution method; assay type: functional; details: dose 8 µg/ml
Outline: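 Initial screen in MHB using a fixed 8 μg mL−1 of adjuvant combined with each antibiotic under 2-fold dilution. Broth microdilution used about 5 × 10^5 CFU/mL at 37 °C for 18 h, with visible turbidity read and confirmed at 590 nm. Fold-potentiation = antibiotic MIC alone ÷ antibiotic MIC with adjuvant.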

Escherichia coli [13] = assay: Antibacterial activity against Escherichia coli ATCC 25922 assessed as reduction in bacterial growth after 18 hrs by microbroth dilution method; assay type: functional; outline: as §1
Pseudomonas aeruginosa [14] = assay: Potentiation of piperacilin-induced antibiotic activity against Pseudomonas aeruginosa PAO1 assessed as MIC fold reduction at 8 ug/ml after 18 hrs by microbroth dilution method; assay type: functional; details: dose 8 µg/ml
Pseudomonas aeruginosa [15] = assay: Antibacterial activity against MDR clinical isolate Pseudomonas aeruginosa PA88949 assessed as reduction in bacterial growth after 18 hrs in presence of cefiderocol by microbroth dilution method; assay type: functional; outline: as §4
Escherichia coli [16] = assay: Potentiation of doxycycline-induced antibiotic activity against Escherichia coli ATCC 25922 assessed as MIC fold reduction at 8 ug/ml after 18 hrs by microbroth dilution method; assay type: functional; details: dose 8 µg/ml; outline: as §2
Acinetobacter baumannii [17] = assay: Potentiation of sulfamethoxazole-induced antibiotic activity against Acinetobacter baumannii ATCC 17978 assessed as MIC fold reduction at 8 ug/ml after 18 hrs by microbroth dilution method; assay type: functional; details: dose 8 µg/ml
Escherichia coli [18] = assay: Antibacterial activity against Escherichia coli 94474 assessed as potentiation of cefiderocol antibacterial activity by measuring FIC after 18 hrs by microbroth dilution method; assay type: functional
Outline: (§5)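 Checkerboard in Mueller-Hinton broth: cefiderocol 2-fold diluted on one axis, adjuvant 2-fold on the other. Overnight cultures were adjusted to 0.5 McFarland in saline, diluted 1:50 in MHB, and inoculated at about 5 × 10^5 CFU/mL. Incubation was 18 h at 37 °C. Turbidity was read visually and confirmed at 590 nm. FIC index = FIC of antibiotic + FIC of adjuvant; ≤0.5 synergy, >4 antagonism.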

Acinetobacter baumannii [19] = assay: Potentiation of minocycline-induced antibiotic activity against Acinetobacter baumannii ATCC 17978 assessed as MIC fold reduction at 8 ug/ml after 18 hrs by microbroth dilution method; assay type: functional; details: dose 8 µg/ml; outline: as §2
Escherichia coli [20] = assay: Potentiation of ceftazidime-induced antibiotic activity against Escherichia coli ATCC 25922 assessed as MIC fold reduction at 8 ug/ml after 18 hrs by microbroth dilution method; assay type: functional; details: dose 8 µg/ml; outline: as §2
Klebsiella pneumoniae [21] = assay: Antibacterial activity against Klebsiella pneumoniae KP116381 assessed as reduction in bacterial growth after 18 hrs by microbroth dilution method; assay type: functional; outline: as §3
Acinetobacter baumannii [22] = assay: Antibacterial activity against Acinetobacter baumannii AB031 assessed as reduction in bacterial growth after 18 hrs in presence of cefiderocol by microbroth dilution method; assay type: functional; outline: as §5
Acinetobacter baumannii [23] = assay: Potentiation of chloamphenicol-induced antibiotic activity against Acinetobacter baumannii ATCC 17978 assessed as MIC fold reduction at 8 ug/ml after 18 hrs by microbroth dilution method; assay type: functional; details: dose 8 µg/ml; outline: as §2
Enterobacter cloacae = assay: Antibacterial activity against Enterobacter cloacae 117029 assessed as reduction in bacterial growth after 18 hrs by microbroth dilution method; assay type: functional; outline: as §1

For `NC[C@H]1O[C@H](O[C@H]2[C@H](OCCCCc3cn(-c4ccc(NC(=O)c5cc(Cl)ccc5O)cc4)nn3)[C@@H](O[C@H]3O[C@H](CO)[C@@H](O)[C@H](N)[C@H]3O)[C@H](N)C[C@@H]2N)[C@H](N)C[C@@H]1O`, the MIC (Klebsiella pneumoniae [1]) was > 128 µg/mL, the “fold change (FC)” value (Acinetobacter baumannii [2]) was 4 and the MIC (Pseudomonas aeruginosa [3]) was 64 µg/mL (≈ 76.5 µM). The MIC (Klebsiella pneumoniae [4]) was 1 µg/mL, the “fold change (FC)” value (Acinetobacter baumannii [5]) was 4 and the “fold change (FC)” value (Escherichia coli [6]) was 4. For the same compound, the “fold change (FC)” value (Acinetobacter baumannii [7]) was 4, the MIC (Pseudomonas aeruginosa [8]) was > 128 µg/mL and the MIC (Acinetobacter baumannii [9]) was > 128 µg/mL. The Activity (Pseudomonas aeruginosa [10]) was “Active”, the “fold change (FC)” value (Acinetobacter baumannii [11]) was 4 and the “fold change (FC)” value (Acinetobacter baumannii [12]) was 4. The MIC (Escherichia coli [13]) was > 128 µg/mL, the “fold change (FC)” value (Pseudomonas aeruginosa [14]) was 4 and the MIC (Pseudomonas aeruginosa [15]) was 0.25 µg/mL. The “fold change (FC)” value (Escherichia coli [16]) was 4, the “fold change (FC)” value (Acinetobacter baumannii [17]) was 4 and the FIC (Escherichia coli [18]) was 0.25. The “fold change (FC)” value (Acinetobacter baumannii [19]) was 4, the “fold change (FC)” value (Escherichia coli [20]) was 4 and the MIC (Klebsiella pneumoniae [21]) was > 128 µg/mL. The MIC (Acinetobacter baumannii [22]) was 0.25 µg/mL, the “fold change (FC)” value (Acinetobacter baumannii [23]) was 4 and the MIC (Enterobacter cloacae) was > 128 µg/mL.
